# From ChEMBL document CHEMBL1795330, “Dual IGF-1R/SRC inhibitors based on a N'-aroyl-2-(1H-indol-3-yl)-2-oxoacetohydrazide structure” (Eur J Med Chem, 2011)
# How the values were obtained:
# [1] = target: Hepatocyte growth factor receptor (Homo sapiens, UniProt P08581); assay: Inhibition of c-MET assessed as incorporation of p33 using [gammaP33]-ATP by microplate scintillation counting
# How it was run: (§1)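 Compound added in 10% DMSO. Incubated 80 min at 30 °C, stopped with 2% phosphoric acid, washed with 0.9% NaCl, 33P incorporation counted by scintillation. Activity normalised to no-enzyme and no-inhibitor controls; plates repeated if Z′ < 0.4.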
# [2] = target: Insulin-like growth factor 1 receptor (Homo sapiens, UniProt P08069); assay: Inhibition of IGF-1R assessed as incorporation of p33 using [gammaP33]-ATP by microplate scintillation counting; how it was run: as §1
# Chain of Insulin-like growth factor 1 receptor (P08069 31-736 limits assumed): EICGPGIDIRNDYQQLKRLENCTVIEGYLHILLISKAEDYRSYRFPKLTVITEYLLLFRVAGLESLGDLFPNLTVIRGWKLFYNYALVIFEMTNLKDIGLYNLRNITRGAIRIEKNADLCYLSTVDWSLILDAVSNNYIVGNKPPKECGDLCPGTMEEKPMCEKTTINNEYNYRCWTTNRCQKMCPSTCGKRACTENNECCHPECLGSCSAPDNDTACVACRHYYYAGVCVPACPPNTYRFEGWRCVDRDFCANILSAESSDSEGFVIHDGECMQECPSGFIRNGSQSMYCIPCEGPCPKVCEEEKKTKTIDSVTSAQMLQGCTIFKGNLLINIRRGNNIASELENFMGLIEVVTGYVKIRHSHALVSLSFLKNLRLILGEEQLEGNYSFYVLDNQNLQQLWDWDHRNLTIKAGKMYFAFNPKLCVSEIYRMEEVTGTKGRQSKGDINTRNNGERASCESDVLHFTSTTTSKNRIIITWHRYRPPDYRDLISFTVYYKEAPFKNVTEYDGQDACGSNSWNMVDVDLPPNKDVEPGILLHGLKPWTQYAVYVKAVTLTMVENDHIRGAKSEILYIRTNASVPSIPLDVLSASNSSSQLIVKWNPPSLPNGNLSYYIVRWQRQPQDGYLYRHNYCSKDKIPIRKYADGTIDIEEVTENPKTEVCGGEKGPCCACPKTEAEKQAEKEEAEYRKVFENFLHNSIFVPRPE
# Chain of Insulin-like growth factor 1 receptor (P08069 741-1367 limits assumed): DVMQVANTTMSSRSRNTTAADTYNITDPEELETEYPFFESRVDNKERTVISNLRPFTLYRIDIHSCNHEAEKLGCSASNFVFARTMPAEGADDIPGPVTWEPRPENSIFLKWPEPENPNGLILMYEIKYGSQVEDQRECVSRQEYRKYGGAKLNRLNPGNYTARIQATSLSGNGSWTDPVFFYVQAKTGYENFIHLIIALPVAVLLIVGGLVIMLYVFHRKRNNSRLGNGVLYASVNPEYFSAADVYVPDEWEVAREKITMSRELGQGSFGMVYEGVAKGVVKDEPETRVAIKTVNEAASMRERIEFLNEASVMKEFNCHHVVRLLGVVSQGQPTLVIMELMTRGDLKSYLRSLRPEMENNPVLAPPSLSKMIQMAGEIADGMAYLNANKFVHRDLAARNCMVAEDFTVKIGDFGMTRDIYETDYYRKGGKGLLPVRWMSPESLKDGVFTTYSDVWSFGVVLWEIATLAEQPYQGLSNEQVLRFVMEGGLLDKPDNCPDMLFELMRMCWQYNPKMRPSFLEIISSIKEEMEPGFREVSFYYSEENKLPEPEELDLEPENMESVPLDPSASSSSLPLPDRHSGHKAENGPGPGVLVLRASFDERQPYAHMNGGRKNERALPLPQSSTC
# [3] = target: Proto-oncogene tyrosine-protein kinase Src (Homo sapiens, UniProt P12931); assay: Inhibition of SRC assessed as incorporation of p33 using [gammaP33]-ATP by microplate scintillation counting; how it was run: as §1
# Chain of Proto-oncogene tyrosine-protein kinase Src (P12931 2-536 limits assumed): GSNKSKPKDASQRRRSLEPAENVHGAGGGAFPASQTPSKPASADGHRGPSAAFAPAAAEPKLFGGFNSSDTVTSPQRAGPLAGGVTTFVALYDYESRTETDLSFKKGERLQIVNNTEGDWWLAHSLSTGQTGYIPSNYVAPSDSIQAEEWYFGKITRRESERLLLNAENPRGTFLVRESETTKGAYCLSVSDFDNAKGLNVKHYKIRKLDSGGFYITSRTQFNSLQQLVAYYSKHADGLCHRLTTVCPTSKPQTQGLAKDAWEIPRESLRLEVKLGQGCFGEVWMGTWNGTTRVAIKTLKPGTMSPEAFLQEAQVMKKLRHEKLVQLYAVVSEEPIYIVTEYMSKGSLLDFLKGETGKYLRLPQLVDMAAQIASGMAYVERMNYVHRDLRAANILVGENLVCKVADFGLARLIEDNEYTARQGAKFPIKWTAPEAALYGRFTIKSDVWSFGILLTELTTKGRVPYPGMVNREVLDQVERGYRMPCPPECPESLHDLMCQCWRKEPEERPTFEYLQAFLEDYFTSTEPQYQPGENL
# OVCAR-8 = assay: Antiproliferative activity against human OVCAR8 at 10 uM after 48 hrs by sulforhodamine B assay relative to control; assay type: functional; settings: OVCAR-8, 48 h
# How it was run: (§2)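 NCI cell-line screen: cells plated at 5000–40,000/well in medium with 5% foetal bovine serum and 2 mM L-glutamine, preincubated 24 h at 37 °C, 5% CO2. Time-zero plates fixed with TCA at drug addition. Compound from DMSO stock added; 48 h exposure. Cells fixed in situ with cold TCA, stained with 0.4% sulforhodamine B in 1% acetic acid, absorbance 515 nm; growth expressed relative to untreated controls (100%).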
# NCI-H522 = assay: Antiproliferative activity against human NCI-H522 at 10 uM after 48 hrs by sulforhodamine B assay relative to control; assay type: functional; settings: NCI-H522, 48 h; how it was run: as §2
# A549 = assay: Antiproliferative activity against human A549 cells at 10 uM after 48 hrs by sulforhodamine B assay relative to control; assay type: functional; settings: A549, 48 h; how it was run: as §2
# Chain of Hepatocyte growth factor receptor (P08581 whole entry): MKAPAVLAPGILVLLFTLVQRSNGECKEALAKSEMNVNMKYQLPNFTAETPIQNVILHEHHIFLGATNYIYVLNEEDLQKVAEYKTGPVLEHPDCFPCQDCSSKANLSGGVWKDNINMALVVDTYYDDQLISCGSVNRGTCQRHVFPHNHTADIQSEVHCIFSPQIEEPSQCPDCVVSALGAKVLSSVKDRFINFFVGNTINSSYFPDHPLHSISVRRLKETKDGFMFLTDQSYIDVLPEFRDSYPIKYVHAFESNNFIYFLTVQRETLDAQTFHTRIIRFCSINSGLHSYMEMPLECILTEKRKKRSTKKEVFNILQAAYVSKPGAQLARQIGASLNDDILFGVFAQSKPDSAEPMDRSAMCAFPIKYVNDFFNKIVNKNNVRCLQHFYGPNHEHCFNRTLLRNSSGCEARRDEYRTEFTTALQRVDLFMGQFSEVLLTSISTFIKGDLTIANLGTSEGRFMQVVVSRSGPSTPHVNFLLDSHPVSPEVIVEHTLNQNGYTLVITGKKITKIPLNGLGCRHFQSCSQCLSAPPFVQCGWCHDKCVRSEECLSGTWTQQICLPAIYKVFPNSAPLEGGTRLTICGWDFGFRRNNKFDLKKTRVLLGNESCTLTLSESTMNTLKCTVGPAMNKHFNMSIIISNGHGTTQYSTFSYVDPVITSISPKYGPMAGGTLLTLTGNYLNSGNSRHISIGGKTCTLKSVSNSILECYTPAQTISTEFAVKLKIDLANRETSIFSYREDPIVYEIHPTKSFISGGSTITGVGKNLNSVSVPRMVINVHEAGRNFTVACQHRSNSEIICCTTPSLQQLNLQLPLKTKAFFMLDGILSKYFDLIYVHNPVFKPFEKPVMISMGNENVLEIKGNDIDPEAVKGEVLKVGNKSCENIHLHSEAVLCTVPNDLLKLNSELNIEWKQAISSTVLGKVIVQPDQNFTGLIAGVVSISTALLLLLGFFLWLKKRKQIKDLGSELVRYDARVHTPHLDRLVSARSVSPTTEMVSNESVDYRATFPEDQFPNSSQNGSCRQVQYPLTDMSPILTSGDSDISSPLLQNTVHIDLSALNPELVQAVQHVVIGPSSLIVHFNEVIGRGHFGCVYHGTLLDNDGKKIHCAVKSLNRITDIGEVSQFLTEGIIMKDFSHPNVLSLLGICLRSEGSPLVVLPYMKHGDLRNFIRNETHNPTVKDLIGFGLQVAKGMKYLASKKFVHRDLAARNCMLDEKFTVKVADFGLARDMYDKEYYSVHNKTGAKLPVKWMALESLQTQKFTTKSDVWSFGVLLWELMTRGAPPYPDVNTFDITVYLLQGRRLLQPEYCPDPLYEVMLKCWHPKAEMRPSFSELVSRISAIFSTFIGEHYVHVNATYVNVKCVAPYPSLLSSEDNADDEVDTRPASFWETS
SMILES,IC50 [1] [µM],IC50 [2] [µM],IC50 [3] [µM],"growth, % of control at 10 µM (OVCAR-8) [%]","growth, % of control at 10 µM (NCI-H522) [%]","growth, % of control at 10 µM (A549) [%]"
O=C(NNc1ccc(Cl)cc1)C(=O)c1c[nH]c2ccccc12,> 100,> 100,,,,
O=C(NNC(=O)c1ccc([N+](=O)[O-])cc1)C(=O)c1c[nH]c2ccccc12,69,> 100,,,,
O=C(NNc1ccc(Br)cc1)C(=O)c1c[nH]c2ccccc12,> 100,> 100,,,,
O=C(NNc1ccc(I)cc1)C(=O)c1c[nH]c2ccccc12,> 100,> 100,,,,
Cc1ccc(CCNC(=O)C(=O)c2c[nH]c3ccccc23)cc1,> 100,52,,,,
O=C(NCCc1cccc(Cl)c1)C(=O)c1c[nH]c2ccccc12,> 100,> 100,,,,
O=C(NNC(=O)c1ccccc1)C(=O)c1c[nH]c2ccccc12,> 100,> 100,,,,
Cc1ccc(C(=O)NNC(=O)C(=O)c2c[nH]c3ccccc23)cc1,95,82,,,,
COc1ccc(C(=O)NNC(=O)C(=O)c2c[nH]c3ccccc23)cc1,96,54,,,,
O=C(NNC(=O)c1ccc(C(F)(F)F)cc1)C(=O)c1c[nH]c2ccccc12,49,4.1,1.3,,,
O=C(NNC(=O)c1ccc(Cl)cc1)C(=O)c1c[nH]c2ccccc12,48,16,,,,
O=C(NNC(=O)c1ccccc1F)C(=O)c1c[nH]c2ccccc12,91,91,96,,,
Cc1nc(-c2ccc(C(=O)NNC(=O)C(=O)c3c[nH]c4ccccc34)cc2)no1,95,12,22,,,
Cc1cncc(Oc2ccc(C(=O)NNC(=O)C(=O)c3c[nH]c4ccccc34)cc2)n1,> 100,31,40,,,
Cc1ccc(CNC(=O)C(=O)c2c[nH]c3ccccc23)cc1,> 100,63,,,,
O=C(NCc1cccc(Cl)c1)C(=O)c1c[nH]c2ccccc12,> 100,> 100,,,,
O=C(NCCc1ccc(Cl)cc1)C(=O)c1c[nH]c2ccccc12,> 100,> 100,,,,
COc1ccc(CCNC(=O)C(=O)c2c[nH]c3ccccc23)cc1OC,> 100,> 100,,,,
O=C(NNc1ccccc1)C(=O)c1c[nH]c2ccccc12,> 100,> 100,,,,
O=C(NCc1ccc(Cl)cc1)C(=O)c1c[nH]c2ccccc12,> 100,> 100,,,,
O=C(NCc1ccccc1)C(=O)c1c[nH]c2ccccc12,> 100,> 100,,,,

# These reach a lower IC50 [1]. Values come first.
IC50 [1] [µM],IC50 [2] [µM],IC50 [3] [µM],SMILES,"growth, % of control at 10 µM (OVCAR-8) [%]","growth, % of control at 10 µM (NCI-H522) [%]","growth, % of control at 10 µM (A549) [%]"
36,4.4,5.9,CC(C)(C)c1ccc(C(=O)NNC(=O)C(=O)c2c[nH]c3ccccc23)cc1,,,
14,4,4.5,O=C(NNC(=O)c1ccc(I)cc1)C(=O)c1c[nH]c2ccccc12,,,
16,4.9,3.6,Cc1ccc(C)n1-c1ccc(C(=O)NNC(=O)C(=O)c2c[nH]c3ccccc23)cc1,,,
13,4.9,1.9,O=C(NNC(=O)c1ccc(-c2ccccc2OCc2ccc(F)cc2)cc1)C(=O)c1c[nH]c2ccccc12,,,
5.2,0.81,0.62,O=C(NNC(=O)c1ccc(-c2ccccc2COc2cccc(C(F)(F)F)c2)cc1)C(=O)c1c[nH]c2ccccc12,,,
7.6,0.99,0.72,O=C(NNC(=O)c1ccc(-c2cccc(COc3cccc(C(F)(F)F)c3)c2)cc1)C(=O)c1c[nH]c2ccccc12,,,
4.1,0.67,0.52,Cc1cc(C(C)(C)C)ccc1OCc1cccc(-c2ccc(C(=O)NNC(=O)C(=O)c3c[nH]c4ccccc34)cc2)c1,-9.59,-7.7,7.38
8.8,0.68,0.38,COCCc1ccc(OCc2cccc(-c3ccc(C(=O)NNC(=O)C(=O)c4c[nH]c5ccccc45)cc3)c2)cc1,,,
27,3.3,2.8,CS(=O)(=O)NCc1cccc(-c2ccc(C(=O)NNC(=O)C(=O)c3c[nH]c4ccccc34)cc2)c1,,,
